STAT1 blocker = STAT1 signaling inhibitors, primary screen, cell-based, HTS, luciferase reporter | NIH 3T3 STAT1-luciferase reporter, IFN-gamma, luminescence | inhibition, % at 5.5 µM | 200,000 compounds, 0.35% hits;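 active = inhibition above a set limit, the mean inhibition across all tested compounds plus 3 SD, cut at about 34% in these data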
APP 5'UTR act = activators of APP 5'UTR luciferase reporter, primary screen, SH-SY5Y cells | AID 1276, 2008 | 190,000 compounds, 1% hits | SH-SY5Y APP 5'UTR luciferase reporter, luminescence; zero percent = DMSO vehicle wells | activation, % at 2 µM;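 active = activation above a set limit, based on mean plus 3 SD of controls, cut at about 140% in these data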
STAT3 activator = IL-6 driven STAT3 reporter potentiators, primary screen, U3A cells, luciferase, luminescence, MLSCN library; 190,000 compounds, 0.91% hits; activation (% of control), % at 5.6 µM; IL-6 STAT3-luciferase reporter; 100% = signal with IL-6 EC80 alone;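 active = activation above the screen-wide mean of compound activation plus 3 SD, cut at about 130% in these data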
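Material: STAT1-lacking human U3A cells, STAT3 luciferase reporter | Benchmarks: IL-6-only wells as 100% reference | Probe or stimulus: IL-6 (33 ng/mL) | Timing: Compound 1 h, then IL-6 6 h at 37 °C | Detection: Luminescence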
NF-kB expr up = activators of NF-kB expression in neurons, primary screen, cell-based, HTS. 190,000 compounds, 1.6% hits. human neuronal cells, NF-kB reporter expression; stronger effect = higher value. fold change at 12.5 µM; in the data active = fold change above about 3.3
STAT1 act = STAT1 signaling activators, primary screen, cell-based, HTS, luciferase reporter; activation (% of control), % at 5.5 µM; NIH 3T3 STAT1-luciferase reporter, IFN-gamma, luminescence; 100% = IFN-gamma alone, no compound; 200,000 compounds, 2.6% hits;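 active = activation above the screen-wide mean activation plus 3 SD, cut at about 130% in these data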
STAT3 blocker = IL-6 driven STAT3 reporter inhibitors, primary screen, U3A cells, luciferase, luminescence, MLSCN library. 190,000 compounds, 0.89% hits. AID 862, 2007. inhibition, % at 5.5 µM. IL-6 STAT3-luciferase reporter; host cell line lacks STAT1;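 active = inhibition above the mean inhibition across all screened compounds plus 3 SD, cut at about 44% in these data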
Of the large screens only hits and unclear results are named; the others gave an inactive call. Compounds with a hit are over-represented: about 5.1% of the library has one in this group of screens.

CC1CCCN(C(=S)Nc2ccc(Nc3ccccc3)cc2)C1 (stereo unspecified)	STAT1 act 136
CCOC(=O)Cn1c2c(c(=N)c3c1CCC3)CCC2	none
O=[N+]([O-])c1ccc2nc(-c3ccccc3[N+](=O)[O-])[nH]c2c1	none
CCN(CC)c1ccc(/C=N/NC(=O)c2ccc(Br)o2)cc1	NF-kB expr up 4.32, STAT1 act 138.5
Cc1cc(/C=N/NC(=O)c2ccccc2F)c(C)n1-c1ccccc1	STAT1 act 131
O=C(Nc1cccc(Cl)c1)Nc1nc(-c2ccc(Cl)cc2)cs1	none
COc1ccc(NC2=NCC(Cc3ccc(Br)cc3)S2)cc1 (stereo unspecified)	none
Cc1ccc(NC(=O)c2cc3ccccc3o2)cc1S(=O)(=O)N(C)C	NF-kB expr up 5.2, STAT1 act 143
Clc1ccc2[nH]c(-c3ccccc3)cc2c1	NF-kB expr up 3.9, STAT1 act 138
O=C1/C(=C\c2ccccc2)CCc2c1[nH]c1ccccc21	APP 5'UTR act 162, NF-kB expr up 4.7, STAT1 act 141
CCCCCn1cnc2sc(-c3ccccc3)cc2c1=O	NF-kB expr up 4.8, STAT1 act 149
CCOC(=O)C1(CC2CCCCO2)CCN(Cc2cn[nH]c2-c2cccc(F)c2)CC1 (stereo unspecified)	none
CC(=O)c1c(C)[nH]c(C(=O)NCCc2ccccc2)c1C	NF-kB expr up 3.4, STAT1 act 149
O=C(c1ccc(Cl)s1)N1CCOCC1	none
CC(C)CNC(=O)c1cccc(NC(=O)C(C)Oc2ccccc2)c1 (stereo unspecified)	none
CC(=O)Nc1ccc(N=NN2CCOCC2)cc1	none
O=C(Nc1cc2c(cc1Br)OCCCO2)c1ccccc1	STAT1 act 146
Cn1cccc1C(=O)C(=O)Nc1cccc(Cl)c1Cl	STAT3 activator 157, NF-kB expr up 3.6, STAT1 act 147
COc1ccc(NC(=O)Cc2coc3cc(C)c(C(C)C)cc23)cc1S(=O)(=O)N1CCOCC1	none
Cc1ccc(C2=NNC(c3cccc(F)c3)S2)cc1 (stereo unspecified)	STAT1 blocker 48, APP 5'UTR act 165, NF-kB expr up 3.4, STAT3 blocker 78
O=C(N/N=C/C(Br)=C\c1ccccc1)c1n[nH]c2c1CCC2	STAT3 activator 141.8, NF-kB expr up 8.35, STAT1 act 129.3
CC(=O)c1c(C)[nH]c(C(=O)Nc2ccc(C)c(C)c2)c1C	NF-kB expr up 3.8, STAT1 act 138 (no result: APP 5'UTR act)
Cc1nc(C(=O)N2CCc3c([nH]c4ccccc34)C2c2ccccn2)cs1 (stereo unspecified)	none
C=CCN=C(NC#N)SCC(=O)c1cccc(OC)c1	STAT1 act 137
Cc1nc(Nc2nc(=O)c3ccccc3n2C)nc2c(C)cccc12	STAT3 activator 142 (no result: NF-kB expr up)
COc1cc(-c2cc(=O)c3c(O)cc(O)cc3o2)ccc1O	none (no result: STAT3 activator, STAT3 blocker)
Cc1cc(C(=O)CSc2n[nH]c(N)n2)c(C)n1-c1cccc(F)c1	none
CCC(C)C(=O)N1CCc2cc(-c3csc(N)n3)ccc21 (stereo unspecified)	STAT1 act 132.1
Cc1ccccc1-c1cnn(-c2cccc([N+](=O)[O-])c2)c1N	none
COc1cc(C2=NC(CO)(CO)CO2)cc(OC)c1OC	none
O=c1c(Br)c(NCc2ccccc2)cnn1-c1ccc(F)cc1	STAT1 act 129.3
N#Cc1nc(N2CCCCC2)nc(N2CCOCC2)n1	none
COC(=O)[C@@H]1CCCN1C(=O)CCc1nnc(CCC2CCCCC2)o1	STAT1 act 139
Cc1cc(C)c(S(=O)(=O)/N=C2/C=C(Sc3ncn[nH]3)C(=O)c3ccccc32)cc1C	STAT3 activator 143.0
CCc1ccc(C(=O)Nc2nnn(CC)n2)cc1	NF-kB expr up 3.7
O=C(NCCc1ccccn1)C(F)(F)C(F)(F)C(F)(F)C(F)(F)C(F)(F)C(F)(F)C(F)(F)C(F)F	none
COc1ccc(C2=NN(C(=O)CN3CCCCC3)C(c3ccc(C)cc3)C2)cc1 (stereo unspecified)	none
CC(NC(=O)c1ccc(F)cc1)C(=O)NC1=NCCS1 (stereo unspecified)	none
Cc1cccc(C(=O)Oc2ccccc2/C=N/Nc2ccc([N+](=O)[O-])cc2)c1	none
CC(OC(=O)CCCSc1nc2ccccc2s1)C(=O)NC(N)=O (stereo unspecified)	none
CC(C)(C)C(=O)Nc1ccnc(-c2cccnc2)n1	none
C=CCc1ccc(O)c(-c2ccc(O)c(CC=C)c2)c1	none (no result: STAT3 activator, STAT3 blocker)
NC(=O)c1c(NC(=O)c2ccccc2)sc2c1CCc1ccccc1-2	NF-kB expr up 4.1, STAT1 act 140
O=C(Cn1cnc2ccccc2c1=O)c1ccc2c(c1)OCCO2	APP 5'UTR act 151, NF-kB expr up 3.6, STAT1 act 137
O=C(OCC(=O)N1CCCCCC1)c1ccc([N+](=O)[O-])cc1Cl	none
Cc1nc2ccccn2c1C(=O)Nc1ccc(Cl)cc1	STAT1 act 140
CC(C)CN(/C=N/c1sc2c(c1C#N)CCCCC2)CC(C)C	none
COc1cc(CN(C2CCCCC2)S(=O)(=O)c2ccc(S(=O)(=O)N(C)C3CCCCC3)cc2)cc(OC)c1OC	none
O=c1c(-c2ccc3c(c2)OCCO3)coc2cc(O)cc(O)c12	APP 5'UTR act 145, NF-kB expr up 5.8
C/C(=N\NC(=O)c1c(C)nc2ccccn12)c1ccco1	STAT1 act 134
c1ccc(-c2cc(N3CCCCC3)ncn2)cc1	none
CC(=O)NS(=O)(=O)c1ccc(N=c2ssc3c2-c2ccc(C)cc2NC3(C)C)cc1	STAT1 act 134.0
CSc1cccc(NC(=S)N2CCCN(Cc3ccccc3F)C2)c1	none
CN1/C(=C\C(=O)c2cccnc2)Sc2ccccc21	STAT1 act 134
Oc1csc(Cc2nc(-c3ccc4ccccc4c3)cs2)n1	STAT3 activator 163.3, STAT1 act 128.9
COc1cccc(/C=N/NC(=O)c2ccc(-c3ccccc3)cc2)c1O	none
N/C(=N\OC(=O)CC1CCCCC1)c1ccncc1	none
O=C(CCc1nc2ccccc2[nH]1)NCc1ccc2c(c1)OCO2	none
Cc1cccc(-c2nc(=S)c3c(n2Cc2ccco2)CCCC3)c1	none
COc1ccc(CCNC(=O)c2[nH]c(C)c(C(C)=O)c2C)cc1OC	none
Cc1ccc(OCc2cnc(Cl)s2)c(C)c1	STAT1 act 137.0
O=C(CN1CCCCC1)Nc1ccc(NC(=O)c2ccccc2Cl)cc1Cl	none
COc1cccc(C(=O)NCCSc2ccc(F)cc2)c1	NF-kB expr up 4.8, STAT1 act 138
C=C(C)COc1ccc2c(C)c(CC(=O)OC)c(=O)oc2c1C	none
CCN(CC)c1ccc2cc(C(N)=O)c(=O)oc2c1	STAT1 act 133.0
COc1cccc(OC)c1NC(=O)Cc1nn(C)c(=O)c2ccccc12	none
O=C(CCCc1ccccc1)c1ccc2c(c1)OCCO2	STAT1 blocker 92, STAT3 blocker 108 (no result: APP 5'UTR act)
O=C(O)CN(C1CCCCC1)S(=O)(=O)c1ccc(F)cc1	none
Brc1ccc(-c2nc(-c3ccccc3)no2)o1	APP 5'UTR act 143, NF-kB expr up 4.1, STAT1 act 149

From PubChem
